Source: ChEMBL document CHEMBL4808198, “Synthesis, bioevaluation and docking studies of new imidamide derivatives as nitric oxide synthase inhibitors” (Bioorg Med Chem, 2021)

Columns and labels:
[1] = target: T1, Nitric oxide synthase, inducible (Homo sapiens, UniProt P35228); experiment: Inhibition of N-terminal His-tagged human recombinant iNOS expressed in Escherichia coli assessed as reduction in L-[3H]-citrulline level using L-[3H]-arginine as substrate at 1 mM incubated for 30 mins by liquid scintillation method relative to control
Nitric oxide synthase 1 [2] = target: T2, Nitric oxide synthase 1 (Homo sapiens, UniProt P29475); experiment: Inhibition of human recombinant nNOS expressed in Escherichia coli assessed as reduction in L-[3H]-citrulline level using L-[3H]-arginine as substrate at 1 mM incubated for 30 mins by liquid scintillation method relative to control
HUVEC = experiment: Cytotoxicity against HUVEC assessed as reduction in cell viability at 10 to 100 uM measured after 30 mins by MTT assay; assay type: cell-based; conditions: human, 0.5 h, 500 µM, in the assay text read “10 to 500 uM” for “10 to 100 uM”
Procedure, shortened: (§1)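 HUVECs seeded at 1x10⁴ cells/well, grown 24 h at 37 °C, switched to serum-free medium for at least 2 h, then exposed to serial dilutions (10 - 500 µM) for 30 min. MTT added for 3 h at 37 °C, formazan dissolved in DMSO, absorbance read at 570 nm minus 630 nm background. Viability given as % of untreated cells. At least three independent runs in triplicate.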

[3] = Cytotoxicity against HUVEC assessed as reduction in cell viability at 500 uM measured after 30 mins by MTT assay relative to control; assay type: cell-based; conditions: human, HUVEC cells, read-out: INH; procedure, shortened: as §1
Nitric oxide synthase 1 [4] = target: T2, Nitric oxide synthase 1; experiment: Inhibition of human recombinant nNOS expressed in Escherichia coli assessed as reduction in L-[3H]-citrulline level using L-[3H]-arginine as substrate incubated for 30 min by scintillation counting
[5] = target: T1, Nitric oxide synthase, inducible; experiment: Inhibition of N-terminal His-tagged human recombinant iNOS expressed in Escherichia coli assessed as reduction in L-[3H]-citrulline level using L-[3H]-arginine as substrate incubated for 30 min by scintillation counting
Nitric oxide synthase 3 [6] = target: T3, Nitric oxide synthase 3 (Rattus norvegicus, UniProt Q62600); experiment: Inhibition of eNOS in Wistar rat endothelium-intact thoracic aortic rings assessed as inhibition of acetylcholine-evoked relaxation at 100 uM pretreated with compound for 30 mins followed by norepinephrine addition and later incubated with acetylcholine; assay type: tissue-based, Thoracic aorta; conditions: 0.5 h
T3 sequence (Q62600 whole entry): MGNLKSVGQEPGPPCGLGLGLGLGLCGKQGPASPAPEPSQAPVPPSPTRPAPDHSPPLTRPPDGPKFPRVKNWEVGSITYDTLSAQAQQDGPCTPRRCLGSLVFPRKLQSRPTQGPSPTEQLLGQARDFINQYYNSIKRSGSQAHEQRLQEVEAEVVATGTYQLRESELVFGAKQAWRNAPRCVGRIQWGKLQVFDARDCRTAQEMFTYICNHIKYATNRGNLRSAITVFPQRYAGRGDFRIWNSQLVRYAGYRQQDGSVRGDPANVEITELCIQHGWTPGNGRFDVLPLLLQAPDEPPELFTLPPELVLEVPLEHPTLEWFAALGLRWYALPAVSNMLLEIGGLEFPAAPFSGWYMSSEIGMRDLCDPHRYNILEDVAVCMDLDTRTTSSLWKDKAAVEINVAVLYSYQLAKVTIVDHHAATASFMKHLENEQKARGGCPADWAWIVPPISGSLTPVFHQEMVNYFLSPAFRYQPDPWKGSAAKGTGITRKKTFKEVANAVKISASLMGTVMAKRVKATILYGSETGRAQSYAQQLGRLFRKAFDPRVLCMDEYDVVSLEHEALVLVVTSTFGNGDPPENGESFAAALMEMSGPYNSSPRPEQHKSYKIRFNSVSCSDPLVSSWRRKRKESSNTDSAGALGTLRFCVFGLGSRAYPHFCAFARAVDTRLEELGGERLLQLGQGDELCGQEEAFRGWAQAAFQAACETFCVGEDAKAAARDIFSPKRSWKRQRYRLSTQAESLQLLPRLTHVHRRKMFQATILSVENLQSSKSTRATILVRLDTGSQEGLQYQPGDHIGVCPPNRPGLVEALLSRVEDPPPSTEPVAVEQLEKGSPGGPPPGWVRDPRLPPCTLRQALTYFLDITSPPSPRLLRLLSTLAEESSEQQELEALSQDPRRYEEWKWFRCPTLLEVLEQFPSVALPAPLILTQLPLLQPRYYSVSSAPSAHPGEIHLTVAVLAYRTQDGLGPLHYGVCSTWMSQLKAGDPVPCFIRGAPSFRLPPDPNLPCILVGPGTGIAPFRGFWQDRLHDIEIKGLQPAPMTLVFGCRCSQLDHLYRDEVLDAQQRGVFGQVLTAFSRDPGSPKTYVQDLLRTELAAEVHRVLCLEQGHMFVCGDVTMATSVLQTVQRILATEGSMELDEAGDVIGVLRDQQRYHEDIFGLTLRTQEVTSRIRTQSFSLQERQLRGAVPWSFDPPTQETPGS
Procedure, shortened: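 Descending thoracic aortic rings with endothelium were held in Krebs solution at 37 °C, gassed with 95% O2/5% CO2, at 2 g resting tension, with isometric force recorded. Rings were incubated 30 min with test agent or DMSO vehicle (1/10⁶), then contracted with 1 µM norepinephrine. At plateau, acetylcholine was added cumulatively. Relaxation is given as % of norepinephrine contraction; n = rings from different rats; two-way ANOVA with Dunnett.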

Nitric oxide synthase 3 [7] = target: T3, Nitric oxide synthase 3; experiment: Inhibition of eNOS in Wistar rat endothelium-intact thoracic aortic rings assessed as inhibition of acetylcholine-evoked relaxation at 20 uM pretreated with compound for 30 mins followed by norepinephrine addition and later incubated with acetylcholine; assay type: tissue-based, Thoracic aorta; conditions: 0.5 h
Procedure, shortened: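 Rat descending thoracic aortic rings with endothelium, in Krebs at 37 °C gassed with 95% O₂/5% CO₂, 2 g resting tension, isometric recording. Incubated 30 min with compound (20 µM), L-NAME (100 µM) or DMSO vehicle (1/10⁶), contracted with 1 µM norepinephrine, then cumulative acetylcholine. Relaxation given as % of norepinephrine contraction. Two-way ANOVA with Dunnett's test.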

T1 sequence (P35228 whole entry): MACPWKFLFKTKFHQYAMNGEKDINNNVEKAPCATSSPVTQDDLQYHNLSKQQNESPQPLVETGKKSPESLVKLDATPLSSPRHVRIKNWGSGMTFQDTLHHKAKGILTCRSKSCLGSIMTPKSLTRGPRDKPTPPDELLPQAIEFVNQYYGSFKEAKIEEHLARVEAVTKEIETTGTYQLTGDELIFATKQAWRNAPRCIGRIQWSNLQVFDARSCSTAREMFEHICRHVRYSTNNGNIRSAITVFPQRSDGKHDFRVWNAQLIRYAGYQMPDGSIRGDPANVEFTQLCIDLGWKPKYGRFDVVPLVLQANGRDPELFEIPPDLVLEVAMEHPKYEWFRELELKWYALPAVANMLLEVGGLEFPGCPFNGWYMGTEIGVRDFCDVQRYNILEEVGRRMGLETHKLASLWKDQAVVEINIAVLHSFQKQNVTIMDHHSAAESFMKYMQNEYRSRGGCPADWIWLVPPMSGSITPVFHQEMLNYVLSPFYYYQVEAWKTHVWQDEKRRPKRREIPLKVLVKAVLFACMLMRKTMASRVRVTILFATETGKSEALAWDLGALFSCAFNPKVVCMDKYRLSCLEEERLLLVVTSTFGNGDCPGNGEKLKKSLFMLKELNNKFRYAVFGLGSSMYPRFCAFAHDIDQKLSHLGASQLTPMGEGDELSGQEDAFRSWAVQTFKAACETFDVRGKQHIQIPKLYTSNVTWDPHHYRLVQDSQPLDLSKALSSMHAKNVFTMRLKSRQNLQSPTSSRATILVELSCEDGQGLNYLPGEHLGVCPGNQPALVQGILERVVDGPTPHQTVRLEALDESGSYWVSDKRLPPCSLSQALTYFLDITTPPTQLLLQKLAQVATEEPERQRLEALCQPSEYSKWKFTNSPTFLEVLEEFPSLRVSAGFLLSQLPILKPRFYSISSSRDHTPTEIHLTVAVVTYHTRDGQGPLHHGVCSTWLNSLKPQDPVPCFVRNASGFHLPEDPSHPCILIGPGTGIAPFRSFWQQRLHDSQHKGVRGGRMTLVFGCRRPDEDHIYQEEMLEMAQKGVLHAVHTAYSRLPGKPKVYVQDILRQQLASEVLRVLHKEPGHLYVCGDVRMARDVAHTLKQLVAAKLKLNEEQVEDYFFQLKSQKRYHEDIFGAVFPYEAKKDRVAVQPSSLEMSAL
T2 sequence (P29475 whole entry): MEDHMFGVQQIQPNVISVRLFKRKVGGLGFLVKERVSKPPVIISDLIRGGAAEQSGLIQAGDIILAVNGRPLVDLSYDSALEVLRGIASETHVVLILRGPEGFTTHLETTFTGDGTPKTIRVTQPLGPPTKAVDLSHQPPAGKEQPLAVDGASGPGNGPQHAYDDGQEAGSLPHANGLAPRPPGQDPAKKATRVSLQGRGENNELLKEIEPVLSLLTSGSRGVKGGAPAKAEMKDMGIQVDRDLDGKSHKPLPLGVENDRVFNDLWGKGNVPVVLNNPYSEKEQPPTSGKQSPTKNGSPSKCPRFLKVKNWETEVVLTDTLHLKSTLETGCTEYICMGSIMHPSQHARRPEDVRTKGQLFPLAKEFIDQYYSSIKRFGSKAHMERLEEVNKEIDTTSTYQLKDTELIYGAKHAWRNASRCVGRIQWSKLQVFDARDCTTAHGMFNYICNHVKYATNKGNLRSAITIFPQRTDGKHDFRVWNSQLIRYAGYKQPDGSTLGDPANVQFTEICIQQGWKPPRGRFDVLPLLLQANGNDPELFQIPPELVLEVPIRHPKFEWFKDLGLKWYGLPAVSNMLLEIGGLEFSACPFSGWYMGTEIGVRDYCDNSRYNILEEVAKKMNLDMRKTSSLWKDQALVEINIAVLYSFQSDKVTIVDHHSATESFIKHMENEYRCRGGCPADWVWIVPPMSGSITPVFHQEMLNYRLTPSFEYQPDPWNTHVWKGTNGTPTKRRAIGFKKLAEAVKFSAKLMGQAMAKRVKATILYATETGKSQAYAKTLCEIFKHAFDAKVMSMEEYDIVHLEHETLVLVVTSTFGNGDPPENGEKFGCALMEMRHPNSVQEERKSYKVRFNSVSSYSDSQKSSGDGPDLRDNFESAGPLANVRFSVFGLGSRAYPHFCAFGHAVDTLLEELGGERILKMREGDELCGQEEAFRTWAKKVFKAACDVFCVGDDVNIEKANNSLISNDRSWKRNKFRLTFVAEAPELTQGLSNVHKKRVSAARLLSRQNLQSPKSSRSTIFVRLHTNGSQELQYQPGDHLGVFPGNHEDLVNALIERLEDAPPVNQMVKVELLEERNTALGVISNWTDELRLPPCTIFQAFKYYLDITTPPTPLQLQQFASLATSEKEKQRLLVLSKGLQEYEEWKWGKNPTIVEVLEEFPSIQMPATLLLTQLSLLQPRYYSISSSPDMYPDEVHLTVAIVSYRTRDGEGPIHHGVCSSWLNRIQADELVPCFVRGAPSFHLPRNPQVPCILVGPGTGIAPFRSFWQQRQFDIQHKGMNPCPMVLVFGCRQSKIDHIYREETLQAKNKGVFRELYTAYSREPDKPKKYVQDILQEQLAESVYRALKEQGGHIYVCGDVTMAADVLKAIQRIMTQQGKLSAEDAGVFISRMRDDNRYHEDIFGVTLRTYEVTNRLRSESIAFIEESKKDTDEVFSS

Compound	inhibition [1] [%]	inhibition (Nitric oxide synthase 1 [2]) [%]	Activity (HUVEC)	cytotoxicity at 0.5 h, 500 µM [3] [%]	IC50 (Nitric oxide synthase 1 [4]) [µM]	IC50 [5] [µM]	inhibition (INH) (Nitric oxide synthase 3 [6])	inhibition (INH) (Nitric oxide synthase 3 [7])
COc1ccc(N)c(C(O)CCNC(=N)c2ccccc2)c1 (stereo not given)	95.9	7.18	Non-Toxic	20	> 1000	22.5		
CC(=N)NCCC(=O)c1cc(Cl)ccc1N	99.1	19.9	Non-Toxic	20	> 1000	25.6		
CC(=N)NCCC(O)c1cc(Cl)ccc1N (stereo not given)	49.1	66.1						
COc1ccc(N)c(C(=O)CCNC(C)=N)c1	97.6	89.2			223	59.7		
N=C(NCCC(=O)c1ccccc1N)c1ccc(C(F)(F)F)cc1	68.6	56						
N=C(NCCC(O)c1ccccc1N)c1ccc(C(F)(F)F)cc1 (stereo not given)	60.5	36.5						
COC(=O)[C@@H](N)CCCNC(=N)N[N+](=O)[O-] [L-NAME]							Active	
CNC(=S)NCCC(O)c1cc(OC)ccc1N (stereo not given)					130	180		
N=C(NCCC(=O)c1ccccc1N)c1ccccc1	35.6	66.5						
CCNC(=O)NCCC(=O)c1cc(Cl)ccc1N					> 1000	100		
N=C(NCCC(=O)c1ccccc1N)c1ccc(Cl)cc1	33.4	37.4						
COc1ccc(N)c(C(O)CCNC(C)=N)c1 (stereo not given)	57.4	19						
COc1ccc(N)c(C(=O)CCNC(=N)c2ccccc2)c1	94.7	85.9	Non-Toxic	20	194	45.2		
CC(=N)NCCC(=O)c1ccccc1N	22.2	88.8			325	> 1000		
CC(=N)NCCC(O)c1ccccc1N (stereo not given)	16.2	28.3						
COc1ccc(N)c(C(O)CCNC(=N)c2ccc(C(F)(F)F)cc2)c1 (stereo not given)	99.6	12.5	Non-Toxic	20	> 1000	20		Not Active
N=C(NCCC(O)c1ccccc1N)c1ccccc1 (stereo not given)	64.1	23.2						
N=C(NCCC(O)c1ccccc1N)c1ccc(Cl)cc1 (stereo not given)	73.2	31.6						
COc1ccc(N)c(C(O)CCNC(=N)c2ccc(Cl)cc2)c1 (stereo not given)	81	58.5						
COc1ccc(N)c(C(=O)CCNC(=N)c2ccc(Cl)cc2)c1	75.1	86.4						
